Measured values from ChEMBL document CHEMBL4819098, “Novel 1,2,4-triazine-quinoline hybrids: The privileged scaffolds as potent multi-target inhibitors of LPS-induced inflammatory response via dual COX-2 and 15-LOX inhibition” (Eur J Med Chem, 2021).

Key:
[1] = biological target: T1, Prostaglandin G/H synthase 1 (Ovis aries, UniProt P05979); assay: Inhibition of ovine COX-1 using arachidonic acid as substrate preincubated with enzyme for 5 mins followed by substrate addition by colorimetric analysis
T1 sequence (P05979 whole entry): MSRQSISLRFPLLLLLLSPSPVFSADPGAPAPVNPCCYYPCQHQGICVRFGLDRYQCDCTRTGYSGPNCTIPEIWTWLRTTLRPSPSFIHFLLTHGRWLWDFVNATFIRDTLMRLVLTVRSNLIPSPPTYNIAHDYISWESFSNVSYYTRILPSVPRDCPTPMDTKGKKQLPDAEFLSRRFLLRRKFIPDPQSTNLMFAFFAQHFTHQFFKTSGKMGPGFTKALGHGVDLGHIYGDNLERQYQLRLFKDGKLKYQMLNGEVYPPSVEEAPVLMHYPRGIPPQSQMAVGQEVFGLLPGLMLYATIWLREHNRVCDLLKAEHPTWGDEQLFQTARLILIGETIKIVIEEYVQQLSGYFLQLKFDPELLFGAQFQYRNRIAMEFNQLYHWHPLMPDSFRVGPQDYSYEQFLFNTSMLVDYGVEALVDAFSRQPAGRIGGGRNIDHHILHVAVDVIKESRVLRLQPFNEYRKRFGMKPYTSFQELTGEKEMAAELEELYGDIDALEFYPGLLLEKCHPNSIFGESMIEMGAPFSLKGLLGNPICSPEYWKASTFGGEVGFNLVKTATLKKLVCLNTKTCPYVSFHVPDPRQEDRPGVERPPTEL

[2] = biological target: T2, Prostaglandin G/H synthase 2 (Homo sapiens, UniProt P35354); assay: Inhibition of human recombinant COX-2 using arachidonic acid as substrate preincubated with enzyme for 5 mins followed by substrate addition by colorimetric analysis
T2 sequence (P35354 whole entry): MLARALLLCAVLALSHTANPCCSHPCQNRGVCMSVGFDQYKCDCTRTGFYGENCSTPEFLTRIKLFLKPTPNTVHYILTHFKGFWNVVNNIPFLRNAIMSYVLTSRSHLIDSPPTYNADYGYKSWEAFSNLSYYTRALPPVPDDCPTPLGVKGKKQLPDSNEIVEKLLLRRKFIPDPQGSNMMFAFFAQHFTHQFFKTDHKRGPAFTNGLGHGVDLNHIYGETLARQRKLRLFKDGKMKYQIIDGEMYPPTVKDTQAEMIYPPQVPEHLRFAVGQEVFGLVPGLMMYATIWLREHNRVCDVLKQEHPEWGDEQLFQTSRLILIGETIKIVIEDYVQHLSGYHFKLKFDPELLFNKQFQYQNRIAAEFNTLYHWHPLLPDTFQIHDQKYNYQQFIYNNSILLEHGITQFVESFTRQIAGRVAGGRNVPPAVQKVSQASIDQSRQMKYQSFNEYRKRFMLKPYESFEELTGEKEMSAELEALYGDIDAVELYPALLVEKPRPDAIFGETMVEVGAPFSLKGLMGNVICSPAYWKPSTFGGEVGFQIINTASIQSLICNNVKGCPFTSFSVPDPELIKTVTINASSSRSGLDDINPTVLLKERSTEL

[3] = Selectivity index, ratio of IC50 for ovine COX-1 to IC50 for human recombinant COX-2
Procedure, shortened: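 Enzyme kit assay with ovine COX-1 and human recombinant COX-2. IC50 determined from three replicates. Selectivity index taken as IC50(COX-1)/IC50(COX-2).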

[4] = Inhibition of soybean 15-LOX using arachidonic acid or linolenic acid as substrate in presence of hydrogen peroxide incubated for 5 mins by colorimetric analysis; design: species or system Glycine max
[5] = system: RAW264.7; assay: Inhibition of LPS-induced NO production in mouse RAW264.7 cells preincubated for 2 hrs followed by LPS stimulation and measured after 20 hrs by DAF-FM based fluorescence analysis; type: functional, cell-based
[6] = system: RAW264.7; assay: Antioxidant activity in mouse RAW264.7 cells assessed as inhibition of LPS-induced intracellular ROS production preincubated for 2 hrs followed by LPS stimulation and measured after 20 hrs by DCFH-DA staining based fluorescence analysis; type: functional, cell-based
[7] = system: RAW264.7; assay: Inhibition of LPS-induced TNFalpha production in mouse RAW264.7 cells preincubated for 2 hrs followed by LPS stimulation and measured after 20 hrs by ELISA; type: functional, cell-based
[8] = system: RAW264.7; assay: Inhibition of LPS-induced IL-6 production in mouse RAW264.7 cells preincubated for 2 hrs followed by LPS stimulation and measured after 20 hrs by ELISA; type: functional, cell-based
[9] = system: RAW264.7; assay: Inhibition of LPS-induced 15(S)-HETE production in mouse RAW264.7 cells preincubated for 2 hrs followed by LPS stimulation and measured after 20 hrs by ELISA; type: functional, cell-based
[10] = biological target: T3, Prostaglandin G/H synthase 2 (Homo sapiens) (UniProt P35354); assay: Potency index, ratio of diclofenac sodium IC50 to test compound IC50 for human recombinant COX-2 using arachidonic acid as substrate preincubated with enzyme for 5 mins followed by substrate addition by colorimetric analysis
T3 sequence (whole entry): T2 sequence (P35354 whole entry)

[11] = system: RAW264.7; assay: Cytotoxicity against mouse RAW264.7 cells assessed as reduction in cell viability by MTS assay; type: cell-based
Procedure, shortened: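 RAW 264.7 macrophage viability at the tested concentrations measured by MTS assay.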

[12] = system: RAW264.7; assay: Potency index, ratio of celecoxib IC50 to test compound IC50 for inhibition of LPS-induced NO production in mouse RAW264.7 cells preincubated for 2 hrs followed by LPS stimulation and measured after 20 hrs by DAF-FM based fluorescence analysis; type: functional; settings: time 22 hrs
[13] = system: RAW264.7; assay: Potency index, ratio of diclofenac sodium IC50 to test compound IC50 for inhibition of LPS-induced NO production in mouse RAW264.7 cells preincubated for 2 hrs followed by LPS stimulation and measured after 20 hrs by DAF-FM based fluorescence analysis; type: functional; settings: time 22 hrs
[14] = system: RAW264.7; assay: Potency index, ratio of celecoxib IC50 to test compound IC50 for inhibition of LPS-induced IL-6 production in mouse RAW264.7 cells preincubated for 2 hrs followed by LPS stimulation and measured after 20 hrs by ELISA; type: functional; settings: time 22 hrs
[15] = system: RAW264.7; assay: Potency index, ratio of diclofenac sodium IC50 to test compound IC50 for inhibition of LPS-induced IL-6 production in mouse RAW264.7 cells preincubated for 2 hrs followed by LPS stimulation and measured after 20 hrs by ELISA; type: functional; settings: time 22 hrs

With O=c1c(Cc2ccccc2)n[nH]c(=S)n1/N=C/c1cc2ccccc2nc1O the IC50 [1] was 11.3 µM, the IC50 [2] was 54 nM and the Ratio IC50 [3] was 209. The IC50 [4] was 2120 nM, the IC50 [5] was > 50 µM and the IC50 [6] was > 50 µM. The IC50 [7] was > 50 µM, the IC50 [8] was > 50 µM and the IC50 [9] was > 50 µM. The Ratio IC50 [10] was 15.6 and the Activity [11] was “Non-Toxic”.

COc1cc(Cc2n[nH]c(=S)n(/N=C/c3cc4cc(C)ccc4nc3O)c2=O)cc(OC)c1OC gave an IC50 [1] of 11.5 µM, an IC50 [2] of 65 nM and a Ratio IC50 [3] of 177. The IC50 [4] was 2060 nM, the IC50 [5] was 6.34 µM and the IC50 [6] was 6.67 µM. For the same compound, the IC50 [9] was 8.86 µM, the Ratio IC50 [10] was 12.9 and the “Ratio IC50” value [12] was 3. For the same compound, the “Ratio IC50” value [13] was 6 and the Activity [11] was “Non-Toxic”.

In the case of Cc1ccc2nc(O)c(/C=N/n3c(=S)[nH]nc(Cc4ccccc4)c3=O)cc2c1, the IC50 [1] is reported as 5.9 µM, the IC50 [2] is reported as 280 nM and the Ratio IC50 [3] is reported as 21.1. It also gave an IC50 [4] of 2660 nM, an IC50 [5] of 33.5 µM and an IC50 [6] of 7.31 µM. It also gave an IC50 [7] of 30.3 µM, an IC50 [8] of 13.5 µM and an IC50 [9] of 21.3 µM. For the same compound, the Ratio IC50 [10] was 3 and the Activity [11] was “Non-Toxic”.

COc1ccc2cc(/C=N/n3c(=S)[nH]nc(Cc4cc(OC)c(OC)c(OC)c4)c3=O)c(O)nc2c1 showed an IC50 [1] of 9.7 µM, an IC50 [2] of 97 nM and an IC50 [4] of 2180 nM. The IC50 [5] was > 50 µM, the IC50 [6] was 4.52 µM and the IC50 [7] was 2.61 µM. It also gave an IC50 [8] of 5.54 µM, an IC50 [9] of 18.6 µM and a Ratio IC50 [10] of 8.7. The Activity [11] was “Non-Toxic”, the Ratio IC50 [14] was 2 and the Ratio IC50 [15] was 2.3.

Compound COc1ccc2nc(O)c(/C=N/n3c(=S)[nH]nc(Cc4cc(OC)c(OC)c(OC)c4)c3=O)cc2c1 has an IC50 [1] of 11.8 µM, an IC50 [2] of 60 nM and a Ratio IC50 [3] of 197. The IC50 [4] was 2570 nM, the IC50 [5] was > 50 µM and the IC50 [6] was > 50 µM. The IC50 [7] was > 50 µM, the IC50 [8] was > 50 µM and the IC50 [9] was > 50 µM. The Ratio IC50 [10] was 14 and the Activity [11] was “Non-Toxic”.

COc1cc(Cc2n[nH]c(=S)n(/N=C/c3cc4cc(C)ccc4nc3O)c2=O)ccc1O showed an IC50 [1] of 10.3 µM, an IC50 [2] of 85 nM and a Ratio IC50 [3] of 121. The IC50 [4] was 1970 nM, the IC50 [5] was > 50 µM and the IC50 [6] was > 50 µM. The IC50 [7] was > 50 µM, the IC50 [8] was > 50 µM and the IC50 [9] was > 50 µM. For the same compound, the Activity [11] was “Non-Toxic”.

For O=c1c(Cc2cccs2)n[nH]c(=S)n1/N=C/c1cc2ccccc2nc1O, the IC50 [1] was 11.1 µM, the IC50 [2] was 79 nM and the Ratio IC50 [3] was 140. For the same compound, the IC50 [4] was 2130 nM, the IC50 [5] was 9.37 µM and the IC50 [6] was > 50 µM. For the same compound, the IC50 [7] was > 50 µM, the IC50 [8] was > 50 µM and the IC50 [9] was > 50 µM. The Activity [11] was “Non-Toxic”.
